Activity calls are given as the source filed them.
Legend:
Mus musculus [1] = assay: Antinociceptive activity against acetic acid-induced abdominal constrictions in ip dosed Swiss mouse pretreated 30 mins before acetic acid challenge; format: functional; settings: Abdomen; for ED50: read-out: ID50 (the source's name)
Method in brief: (§1)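 Swiss mice (25–35 g), 10 ml/kg ip of compound (1–60 mg/kg) or 0.9% NaCl control, given 30 min before ip 0.6% acetic acid. Abdominal constrictions with hind-limb stretching counted cumulatively over 20 min, mice in separate glass funnels at 20–22 °C. Groups of six to eight. ID50 is the geometric mean with 95% confidence limits, found by graphical interpolation.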

Mus musculus [2] = assay: Antinociceptive activity against acetic acid-induced abdominal constrictions in Swiss mouse assessed as maximal inhibition at 10 mg/kg, ip pretreated 30 mins before acetic acid challenge; format: functional; settings: Abdomen, route intraperitoneal; method in brief: as §1
Mus musculus [3] = assay: Antinociceptive activity against formalin-induced paw pain in ip dosed Swiss mouse pretreated 30 mins before formalin challenge assessed after 0 to 5 mins; format: functional; settings: for ED50: read-out: ID50 (the source's name)
Method in brief: (§2)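 Mice given compound (6–30 mg/kg, ip) or saline 30 min before intraplantar injection into the right hind paw of 20 µl 2.5% formalin (0.92% formaldehyde) in saline. Paw-licking time scored in a glass cylinder with a 45° mirror, 0–5 min (early phase) and 15–30 min (late phase). n = 6. ID50 as geometric mean with 95% confidence limits.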

Mus musculus [4] = assay: Antinociceptive activity against glutamate-induced paw pain in ip dosed Swiss mouse pretreated 30 mins before glutamate challenge; format: functional; settings: read-out: ID50 (the source's name)
Method in brief: (§3)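 Mice treated ip (6–30 mg/kg) 30 min before intraplantar injection into the right hind paw of 20 µl glutamate in PBS (30 µmol/paw). Time spent licking or biting the paw timed over 0–15 min in glass cylinders. n = 6. ID50 reported with 95% confidence limits.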

Mus musculus [5] = assay: Antinociceptive activity against acetic acid-induced abdominal constrictions in po dosed Swiss mouse pretreated 30 mins before acetic acid challenge; format: functional; settings: Abdomen, read-out: ID50 (the source's name)
Method in brief: (§4)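 Oral pretreatment (50–200 mg/kg) of Swiss mice before ip 0.6% acetic acid. Writhing (abdominal contractions plus hind-limb stretching) counted cumulatively for 20 min at 20–22 °C. Six animals per group, mean ± s.e.m. ID50 with 95% confidence limits obtained by graphical interpolation.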

Mus musculus [6] = assay: Antinociceptive activity against glutamate-induced paw pain in Swiss mouse assessed as maximal inhibition at 30 mg/kg, ip pretreated 30 mins before glutamate challenge; format: functional; settings: route intraperitoneal; method in brief: as §3
Mus musculus [7] = assay: Antinociceptive activity against formalin-induced paw pain in Swiss mouse assessed as maximal inhibition at 30 mg/kg, ip pretreated 30 mins before formalin challenge assessed after 0 to 5 mins; format: functional; settings: route intraperitoneal; method in brief: as §2
Mus musculus [8] = assay: Antinociceptive activity against acetic acid-induced abdominal constrictions in Swiss mouse assessed as maximal inhibition at 200 mg/kg, po pretreated 30 mins before acetic acid challenge; format: functional; settings: Abdomen; method in brief: as §4
Mus musculus [9] = assay: Antinociceptive activity against formalin-induced paw pain in Swiss mouse assessed as maximal inhibition at 6 mg/kg, ip pretreated 30 mins before formalin challenge assessed after 15 to 30 mins; format: functional; settings: route intraperitoneal; method in brief: as §2
Mus musculus [10] = assay: Antinociceptive activity against formalin-induced paw pain in Swiss mouse assessed as maximal inhibition at 30 mg/kg, ip pretreated 30 mins before formalin challenge assessed after 15 to 30 mins; format: functional; settings: route intraperitoneal; method in brief: as §2
Mus musculus [11] = assay: Antinociceptive activity against glutamate-induced paw pain in Swiss mouse assessed as maximal inhibition at 10 mg/kg, ip pretreated 30 mins before glutamate challenge; format: functional; settings: route intraperitoneal; method in brief: as §3
Mus musculus [12] = assay: Antinociceptive activity against formalin-induced paw pain in Swiss mouse assessed as maximal inhibition at 10 mg/kg, ip pretreated 30 mins before formalin challenge assessed after 15 to 30 mins; format: functional; settings: route intraperitoneal; method in brief: as §2
Mus musculus [13] = assay: Antinociceptive activity against formalin-induced paw pain in ip dosed Swiss mouse pretreated 30 mins before formalin challenge assessed after 15 to 30 mins; format: functional; settings: for ED50: read-out: ID50 (the source's name); method in brief: as §2
Mus musculus [14] = assay: Antinociceptive activity against capsaicin-induced paw pain in Swiss mouse assessed as maximal inhibition at 10 mg/kg, ip pretreated 30 mins before capsaicin challenge; format: functional, organism-based; parameters: dose 10 mg/kg
Mus musculus [15] = assay: Antinociceptive activity against heat-induced paw licking in Swiss mouse assessed as increase in licking latency period at 10 mg/kg, ip pretreated 30 mins before heat challenge by hot plate method; format: functional, organism-based; parameters: dose 10 mg/kg
Method in brief: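 Mice dosed ip (10 mg/kg), saline, or morphine sc, 30 min before placement on a plate held at 56 ± 1 °C. Latency to hind-paw licking, paw shaking or jumping recorded. Animals with baseline latency above 20 s excluded; cut-off 30 s. n = 6.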

Mus musculus [16] = assay: Antinociceptive activity against formalin-induced paw pain in Swiss mouse assessed as maximal inhibition at 10 mg/kg, ip pretreated 30 mins before formalin challenge assessed after 0 to 5 mins; format: functional; settings: route intraperitoneal; method in brief: as §2
Mus musculus [17] = assay: Antinociceptive activity against acetic acid-induced abdominal constrictions in Swiss mouse assessed as maximal inhibition at 100 mg/kg, po pretreated 30 mins before acetic acid challenge; format: functional; settings: Abdomen; method in brief: as §4
Mus musculus [18] = assay: Antinociceptive activity against acetic acid-induced abdominal constrictions in Swiss mouse assessed as maximal inhibition at 50 mg/kg, po pretreated 30 mins before acetic acid challenge; format: functional; settings: Abdomen; method in brief: as §4
Mus musculus [19] = assay: Antinociceptive activity against acetic acid-induced abdominal constrictions in Swiss mouse at 60 mg/kg, ip pretreated 30 mins before acetic acid challenge; format: functional, organism-based; parameters: dose 60 mg/kg; settings: Abdomen; method in brief: as §1

| Compound | Activity (Mus musculus [1]) | ED50 (Mus musculus [1]) | inhibition in vivo at 10 mg/kg (Mus musculus [2]) | other results |
| --- | --- | --- | --- | --- |
| Cc1ccc(/C=C/C(=O)c2ccc(NC(=S)Nc3ccc(Cl)cc3)cc2)cc1 | Dose-dependent effect | 13.1 µmol/kg | 75.3% |  |
| O=C(/C=C/c1ccccc1)c1ccc(NC(=S)Nc2ccc(Cl)cc2)cc1 | Dose-dependent effect | 3.03 µmol/kg | 94.5% | Activity (Mus musculus [3]): Dose-dependent effect; ED50 (Mus musculus [3]): 69.3 µmol/kg; ED50 (Mus musculus [4]): 62.1 µmol/kg; ED50 (Mus musculus [5]): 378 µmol/kg; inhibition in vivo at 30 mg/kg (Mus musculus [6]): 58.3%; inhibition in vivo at 30 mg/kg (Mus musculus [7]): 53.9%; inhibition in vivo at 200 mg/kg (Mus musculus [8]): 55%; inhibition in vivo at 6 mg/kg (Mus musculus [9]): 51%; inhibition in vivo at 30 mg/kg (Mus musculus [10]): 78.7%; inhibition in vivo at 10 mg/kg (Mus musculus [11]): 42.6%; inhibition in vivo at 10 mg/kg (Mus musculus [12]): 62.6%; Activity (Mus musculus [13]): Dose-dependent effect; ED50 (Mus musculus [13]): 26.9 µmol/kg; Activity (Mus musculus [14]): inactive; Activity (Mus musculus [15]): inactive; inhibition in vivo at 10 mg/kg (Mus musculus [16]): 37.8%; inhibition in vivo at 100 mg/kg (Mus musculus [17]): 43.4%; inhibition in vivo at 50 mg/kg (Mus musculus [18]): 23.5% |
| Cc1ccc(/C=C/C(=O)c2ccc(NC(=O)Nc3ccc(Cl)cc3)cc2)cc1 | Dose-dependent effect | 39.7 µmol/kg | 42.8% |  |
| O=C(Nc1ccc(Cl)cc1)Nc1ccc(C(=O)/C=C/c2ccc(Cl)cc2)cc1 | Dose-dependent effect | 45.4 µmol/kg | 51% |  |
| CC(=O)Nc1ccc(O)cc1 [ACETAMINOPHEN] |  |  | 38% | Activity (Mus musculus [3]): inactive; ED50 (Mus musculus [5]): 1140 µmol/kg; Activity (Mus musculus [14]): inactive |
| CC(=O)Oc1ccccc1C(=O)O [ASPIRIN] |  |  | 35% | Activity (Mus musculus [3]): inactive; ED50 (Mus musculus [5]): 605 µmol/kg; Activity (Mus musculus [14]): inactive |
| COc1ccc(/C=C/C(=O)c2ccc(NC(=O)Nc3ccc(Cl)cc3)cc2)cc1 | Dose-dependent effect | 31.1 µmol/kg | 84.4% |  |
| O=C(Nc1ccc(Cl)cc1)Nc1ccc(C(=O)/C=C/c2ccc(Cl)c(Cl)c2)cc1 |  |  | 21.6% | Activity (Mus musculus [19]): inactive |
| Cc1c(N(C)CS(=O)(=O)O)c(=O)n(-c2ccccc2)n1C [DIPYRONE SODIUM] |  | 162 µmol/kg | 33% | ED50 (Mus musculus [3]): 154 µmol/kg; ED50 (Mus musculus [13]): 264 µmol/kg |
| O=C(O)Cc1ccccc1Nc1c(Cl)cccc1Cl [DICLOFENAC] |  |  |  | ED50 (Mus musculus [3]): > 94 µmol/kg; ED50 (Mus musculus [13]): 34.5 µmol/kg |
| O=C(/C=C/c1ccc(Cl)cc1)c1ccc(NC(=S)Nc2ccc(Cl)cc2)cc1 | Dose-dependent effect | 7.59 µmol/kg | 100% |  |
| O=C(/C=C/c1ccc(Cl)c(Cl)c1)c1ccc(NC(=S)Nc2ccc(Cl)cc2)cc1 | Dose-dependent effect | 6.15 µmol/kg | 97.5% |  |
| O=C(Nc1ccc(Cl)cc1)Nc1ccc(C(=O)/C=C/c2ccccc2)cc1 | Dose-dependent effect | 7.25 µmol/kg | 74.6% |  |
| COc1ccc(/C=C/C(=O)c2ccc(NC(=S)Nc3ccc(Cl)cc3)cc2)cc1 | Dose-dependent effect | 10.4 µmol/kg | 92% |  |

From ChEMBL document CHEMBL1144157, “Synthesis of new 1-phenyl-3-{4-[(2E)-3-phenylprop-2-enoyl]phenyl}-thiourea and urea derivatives with anti-nociceptive activity” (2008)
